Laboratory results taken from ChEMBL document CHEMBL1129282, “High-affinity partial agonist imidazo[1,5-a]quinoxaline amides, carbamates, and ureas at the gamma-aminobutyric acid A/benzodiazepine receptor complex” (J Med Chem, 1996).
Activity calls are given as the source filed them.

Columns and labels:
[1] = biological target: GABA-A receptor; anion channel; assay: Inhibition of [3H]flunitrazepam binding to GABA-A receptor of rat cortical membranes; format: cell membranes, Membrane
Mus musculus [2] = species on record: Mus musculus; assay: Acute electroshock physical dependence activity was evaluated; IA=Inactive; format: functional, organism-based
Outline: (§1)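 Male CF-1 mice, 10/group, dosed sc twice daily (0800, and 1600 at twice the 0800 dose) for 3 days. 24 h after last dose, iv flumazenil 2.5 mg/kg in 5% aqueous N,N-dimethylacetamide. Electroshock seizure threshold (MA50) measured 5 min later versus saline-treated, flumazenil-injected controls. Compound scored active if threshold lowered beyond control interval.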

Mus musculus [3] = assay: Ethanol potentiation activity was measured as loss of righting reflex in male CF-1 mice after oral administration; format: functional
Mus musculus [4] = assay: Ethanol potentiation activity was measured as loss of traction response in male CF-1 mice after oral administration; format: functional
Mus musculus [5] = assay: In vivo antagonistic activity against benzodiazepine in mice after ip administration; format: functional
Outline: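 Male CF-1 mice injected ip simultaneously with triazolam 1 mg/kg and test compound starting at […], in 0.25% aqueous methyl cellulose. Loss of traction scored 15 min later. Absence of triazolam effect indicated antagonism; lower doses at 0.5 log intervals then tested to establish ED50.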

Rattus norvegicus [6] = assay: Antagonistic activity against metrazole-induced clonic convulsions in rat after ip injection; format: functional
Rattus norvegicus [7] = species on record: Rattus norvegicus; assay: In vitro [36Cl]-uptake in rat cerebrocortical synaptoneurosomes; format: functional; set-up: unit not given here
Outline: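 Rat cerebrocortical synaptoneurosomes (1 mg protein) preincubated 5 min at 30 °C, then mixed with medium containing 0.2 µCi Na36Cl/mL, 118 mM NaCl, 5 mM KCl, 1.8 mM MgSO4, 20 mM Hepes/Tris pH 7.0, ± drug (methanol ≤0.4%). Uptake stopped after 5 s with ice-cold buffer, rapid filtration, four washes, radioactivity counted.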

[8] = biological target: GABA-A receptor; anion channel (Rattus norvegicus) (UniProt O09028+P15431+P18506+P18508+P19969+P20236+P23574+P23576+P28471+P28473+P30191+P62813+P63079+P63138+Q91ZM7+Q9ES14); details: Brain, Brain membranes
Mus musculus [9] = species on record: Mus musculus; assay: Acute electroshock physical dependence activity was evaluated; A=Active; format: functional, organism-based; outline: as §1
[10] = biological target: T1, GABA-A receptor; alpha-1/beta-2/gamma-2 (Homo sapiens, UniProt P14867+P18507+P47870); assay: Displacement of [3H]Flunitrazepam from GABA-A receptor alpha-1-beta-2-gamma-2 subunits expressed in Sf9 cells
T1 sequence (P14867 whole entry): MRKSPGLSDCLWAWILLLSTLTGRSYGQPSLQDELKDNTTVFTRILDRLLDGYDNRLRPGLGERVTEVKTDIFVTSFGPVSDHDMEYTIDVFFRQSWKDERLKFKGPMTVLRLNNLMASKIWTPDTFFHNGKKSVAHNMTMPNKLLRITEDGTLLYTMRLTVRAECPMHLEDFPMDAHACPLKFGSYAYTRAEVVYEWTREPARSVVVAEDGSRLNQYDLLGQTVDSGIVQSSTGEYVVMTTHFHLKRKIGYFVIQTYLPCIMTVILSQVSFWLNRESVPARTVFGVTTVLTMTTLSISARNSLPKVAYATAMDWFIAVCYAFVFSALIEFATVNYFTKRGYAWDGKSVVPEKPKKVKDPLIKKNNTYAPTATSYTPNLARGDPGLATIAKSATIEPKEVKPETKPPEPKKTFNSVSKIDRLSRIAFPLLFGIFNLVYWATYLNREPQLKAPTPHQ
T1 sequence (P47870 whole entry): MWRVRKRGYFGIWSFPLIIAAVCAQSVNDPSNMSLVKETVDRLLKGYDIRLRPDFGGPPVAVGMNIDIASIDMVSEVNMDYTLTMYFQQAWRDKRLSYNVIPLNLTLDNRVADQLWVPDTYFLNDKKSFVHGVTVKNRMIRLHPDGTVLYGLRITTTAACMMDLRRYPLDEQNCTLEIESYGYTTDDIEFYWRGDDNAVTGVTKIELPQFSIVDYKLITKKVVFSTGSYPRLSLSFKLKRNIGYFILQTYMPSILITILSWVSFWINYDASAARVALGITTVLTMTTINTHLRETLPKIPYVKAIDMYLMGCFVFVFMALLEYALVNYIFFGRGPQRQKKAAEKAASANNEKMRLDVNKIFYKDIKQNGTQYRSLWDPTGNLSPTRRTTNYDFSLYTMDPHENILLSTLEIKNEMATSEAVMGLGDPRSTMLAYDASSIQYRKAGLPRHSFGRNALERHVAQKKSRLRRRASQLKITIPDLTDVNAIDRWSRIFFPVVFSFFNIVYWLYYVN
T1 sequence (P18507 whole entry): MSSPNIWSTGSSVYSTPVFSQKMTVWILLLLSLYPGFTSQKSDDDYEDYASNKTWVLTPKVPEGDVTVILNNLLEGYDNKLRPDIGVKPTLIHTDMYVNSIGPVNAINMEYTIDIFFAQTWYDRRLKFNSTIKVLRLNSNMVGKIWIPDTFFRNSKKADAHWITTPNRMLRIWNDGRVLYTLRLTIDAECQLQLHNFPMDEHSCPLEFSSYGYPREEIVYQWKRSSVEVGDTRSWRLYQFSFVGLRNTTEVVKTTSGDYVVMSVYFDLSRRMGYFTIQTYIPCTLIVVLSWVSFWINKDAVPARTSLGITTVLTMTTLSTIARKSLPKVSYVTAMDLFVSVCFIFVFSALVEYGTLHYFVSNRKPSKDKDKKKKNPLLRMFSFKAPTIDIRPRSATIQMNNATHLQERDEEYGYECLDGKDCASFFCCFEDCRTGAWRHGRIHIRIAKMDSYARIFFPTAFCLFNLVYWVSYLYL

[11] = biological target: GABA A receptor alpha-6/beta-2/gamma-2 (Homo sapiens, UniProt P18507+P47870+Q16445); assay: Displacement of [3H]-Ro-15-4513 from GABA-A receptor alpha-6-beta-2-gamma-2 subunits expressed in Sf9 cells
Outline: (§2)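 Membranes from Sf-9 cells infected (MOI 3) with baculoviruses for α1, α3 or α6 plus β2 and γ2 subunits, harvested 60 h postinfection. Binding in normal saline with 6 nM [3H]flunitrazepam (α1, α3) or [3H]Ro 15-4513 (α6), 50 µg membrane protein, varying test ligand. Incubated 60 min at 4 °C, filtered, scintillation counted.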

[12] = biological target: T1, GABA-A receptor; alpha-1/beta-2/gamma-2; assay: Displacement of [3H]flunitrazepam from GABA-A receptor alpha-1-beta-2-gamma-2 subunits expressed in Sf9 cells; outline: as §2
[13] = biological target: T2, GABA A receptor alpha-3/beta-2/gamma-2 (Homo sapiens, UniProt P18507+P34903+P47870); assay: (§3) Displacement of [3H]flunitrazepam from GABA-A receptor alpha-3-beta-2-gamma-2 subunits expressed in Sf9 cells
T2 sequence (P47870 whole entry): T1 sequence (P47870 whole entry)
T2 sequence (P18507 whole entry): T1 sequence (P18507 whole entry)
T2 sequence (P34903 whole entry): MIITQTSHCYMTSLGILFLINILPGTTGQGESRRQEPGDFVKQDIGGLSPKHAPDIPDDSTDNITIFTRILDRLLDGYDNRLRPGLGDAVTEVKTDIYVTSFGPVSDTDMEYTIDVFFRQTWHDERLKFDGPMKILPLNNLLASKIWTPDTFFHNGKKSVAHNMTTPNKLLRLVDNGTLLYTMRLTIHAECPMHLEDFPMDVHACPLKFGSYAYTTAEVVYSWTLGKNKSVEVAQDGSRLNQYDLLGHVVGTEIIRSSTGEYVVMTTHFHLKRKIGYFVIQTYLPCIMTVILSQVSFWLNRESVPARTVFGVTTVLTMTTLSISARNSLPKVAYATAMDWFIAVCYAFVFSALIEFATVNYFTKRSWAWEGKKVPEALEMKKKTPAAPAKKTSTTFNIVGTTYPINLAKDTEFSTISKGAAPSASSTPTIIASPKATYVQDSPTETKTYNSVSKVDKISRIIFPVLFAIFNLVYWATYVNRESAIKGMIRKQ
Outline: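 Sf-9 cells were co-infected with baculoviruses for α3, β2 and γ2 subunits at MOI 3 and harvested 60 h postinfection to prepare membranes. Binding used 6 nM [3H]flunitrazepam, 50 µg membrane protein and varying test ligand concentrations in normal saline (NaCl/KCl/MgCl2/CaCl2/Hepes, pH 7.2). Incubation ran 60 min at 4 °C, followed by glass-fibre filtration, four cold-saline washes and scintillation counting.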

[14] = biological target: T2, GABA A receptor alpha-3/beta-2/gamma-2; assay: as §3; outline: as §2; remark: listed apart in the source

GABA A receptor alpha-6/beta-2/gamma-2, sequence (Q16445 whole entry, one chain of several): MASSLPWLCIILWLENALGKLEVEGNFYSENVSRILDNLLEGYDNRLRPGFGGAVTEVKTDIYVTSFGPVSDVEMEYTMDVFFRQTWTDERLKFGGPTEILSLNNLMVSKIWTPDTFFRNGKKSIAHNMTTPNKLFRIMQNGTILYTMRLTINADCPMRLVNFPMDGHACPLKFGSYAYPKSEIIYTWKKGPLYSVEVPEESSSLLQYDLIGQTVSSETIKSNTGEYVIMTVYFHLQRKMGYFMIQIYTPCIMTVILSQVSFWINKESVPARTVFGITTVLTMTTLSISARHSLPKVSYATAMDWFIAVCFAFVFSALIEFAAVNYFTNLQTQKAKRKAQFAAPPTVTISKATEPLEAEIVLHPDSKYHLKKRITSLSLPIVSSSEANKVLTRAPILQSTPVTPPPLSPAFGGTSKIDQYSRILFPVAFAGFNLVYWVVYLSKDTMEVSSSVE

SMILES | Ki [1] [nM] | Activity (Mus musculus [2]) | ED50 (Mus musculus [3]) [mg/kg] | ED50 (Mus musculus [4]) [mg/kg] | ED50 (Mus musculus [5]) [mg/kg] | ED50 (Rattus norvegicus [6]) [mg/kg] | 36Cl- uptake (Rattus norvegicus [7]) | [35S] TBPS shift [8] | Activity (Mus musculus [9]) | Ki [10] [nM] | Ki [11] [nM] | Ki [12] [nM] | Ki [13] [nM] | Ki [14] [nM]
CCN(CC)C(=O)N1Cc2c(-c3noc(C4CC4)n3)ncn2-c2ccccc21 | 0.85 | inactive | > 30 | > 30 | 4 | 15 | 0.62 | 0.82 | – | – | – | – | – | –
CC1(C)c2c(-c3noc(C4CC4)n3)ncn2-c2ccc(Cl)cc2N1C(=O)N1CCCC1 | 3.3 | inactive | > 30 | 0.2 | 9 | 35 | 1.04 | 0.67 | – | – | – | – | – | –
CC(C)c1nc(-c2ncn3c2CN(C(=O)N2CCCC2)c2ccccc2-3)no1 | 1.1 | inactive | > 30 | 17 | > 30 | 11 | 0.4 | 0.69 | – | – | – | – | – | –
CN(C)C(=O)N1c2cc(Cl)ccc2-n2cnc(-c3noc(C4CC4)n3)c2C1(C)C | 3.1 | – | 17 | 3 | – | 7.4 | 1.33 | 0.79 | Active | – | – | – | – | –
O=C(c1ccccc1)N1Cc2c(-c3noc(C4CC4)n3)ncn2-c2ccccc21 | – | – | – | – | – | 42 | – | 0.54 | – | 0.3 | 1140 | – | – | –
CN(C)C(=O)N1Cc2c(-c3noc(C4CC4)n3)ncn2-c2cccc(F)c21 | 0.89 | – | > 30 | 3 | 4 | 21 | 0.6 | 0.84 | Active | – | – | – | – | –
CN(C)C(=O)N1Cc2c(-c3noc(C4CC4)n3)ncn2-c2ccccc21 [PNU-91571] | 1 | inactive | > 30 | 27 | 1 | 21 | 0.68 | 0.69 | – | – | – | 1.7 | 3.5 | –
O=C(N1CCOCC1)N1Cc2c(-c3noc(C4CC4)n3)ncn2-c2cccc(F)c21 | 0.48 | – | – | – | – | 6.2 | 0.42 | 0.66 | Active | 0.17 | 13 | – | – | 0.51
Cc1cccc2c1N(C(=O)N1CCOCC1)Cc1c(-c3noc(C4CC4)n3)ncn1-2 | 4.6 | – | – | – | – | 5.2 | 0.7 | 0.51 | – | 4.7 | – | – | – | 30
